Screening data as filed in PubChem.
ASAP1 inh: ASAP1 ArfGAP inhibition; Q9ULH1; ASAP1-stimulated ARF1 GTP hydrolysis, GDP FP detection; inhibition, % at 16.5 µM; 360,000 compounds, 0.19% hits; AID 624377; in the data active = inhibition above about 25%;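 also: 0% = vehicle with enzyme and substrate and 100% = no enzyme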
Target sequence (Q9ULH1 325-724 limits assumed): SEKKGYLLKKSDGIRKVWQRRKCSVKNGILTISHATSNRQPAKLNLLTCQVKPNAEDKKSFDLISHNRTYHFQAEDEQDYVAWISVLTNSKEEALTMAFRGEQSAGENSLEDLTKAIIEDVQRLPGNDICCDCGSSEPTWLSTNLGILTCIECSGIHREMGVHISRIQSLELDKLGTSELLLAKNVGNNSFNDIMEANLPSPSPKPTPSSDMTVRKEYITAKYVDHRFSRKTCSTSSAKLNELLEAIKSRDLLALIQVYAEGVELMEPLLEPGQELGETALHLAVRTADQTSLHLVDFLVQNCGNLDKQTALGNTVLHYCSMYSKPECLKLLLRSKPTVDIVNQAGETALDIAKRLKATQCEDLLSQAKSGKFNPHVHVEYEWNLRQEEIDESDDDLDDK
SMARCA2 activ: increases SMARCA2 function in MMTV reporter cells; MG213 cells, MMTV-luciferase reporter, dexamethasone, overnight; activation, % at 9.1 µM; 370,000 compounds, 1% hits; in the data active = activation above about 7.8%;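 also: 0% = vehicle wells and 100% = reference activator wells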
ARFGAP1 inh: inhibits rat ARF GTPase activating protein 1; Arfgap1-stimulated ARF1 GTP hydrolysis, GDP FP detection; AID 651572; inhibition, % at 16.5 µM; Q62848; 360,000 compounds, 0.26% hits;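 active = inhibition above a per-plate limit, mean inhibition of low control wells plus 3 SD, cut at about 25% in these data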;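 also: 0% = DMSO wells with enzyme and 100% = wells lacking Arfgap1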
Target sequence (Q62848 1-136 limits assumed): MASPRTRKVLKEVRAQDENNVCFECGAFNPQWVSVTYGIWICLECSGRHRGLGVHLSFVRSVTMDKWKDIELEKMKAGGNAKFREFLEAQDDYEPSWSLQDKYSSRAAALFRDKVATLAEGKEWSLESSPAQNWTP
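Material – truncated rat Arfgap1 GAP domain · Buffer or medium – HEPES-based buffer, pH 7.5 · Reagent – human ARF1(Δ1-17)-GTP substrate · Dosing – 16.5 µM single point, 1.26% DMSO · Schedule – GTP hydrolysis reaction 2 h at 25 °C · Technique – GDP detection by fluorescence polarization · Benchmarks – No-Arfgap1 wells (100%) versus DMSO full-reaction wells (0%) · Repeats – single replicate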
esBAF inh: blocks esBAF chromatin remodeling in mouse ES cells; 350,000 compounds, 2% hits; AID 602393; reporter increase, % at 12.5 µM; Bmi1-luciferase knock-in reporter, 24 h; 100% = twice the neutral-well signal; in the data active = activation above about 40%; inconclusive = no clear call, values can overlap the other calls;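 also: 0% = median of the plate's neutral control wells and 100% = double that signal; a rise in the Bmi1 reporter signal indicates esBAF inhibition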
Ring1 derepress: de-represses Ring1 in mouse ESCs, confirming esBAF inhibition; mouse ESC E14, Ring1 mRNA RT-qPCR fold change; fold change at 33 µM; shares compounds with esBAF inh; 550 tested, under 10 active;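 active = Ring1 gene expression raised more than 2-fold over untreated cells in both replicates at either tested dose; inconclusive = only one replicate above 2-fold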;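 also: Ring1 transcript normalised to actin housekeeping signal by TaqMan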
esBAF Fgf4 qPCR: confirmation of esBAF inhibitors: Fgf4 repression in mouse ESCs; shares compounds with esBAF inh; mouse ESC E14, Fgf4 mRNA qPCR fold change; stronger effect = lower value; Fgf4 expression fold change at 33 µM; 550 compounds, 4% hits; AID 743177;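 active = Fgf4 expression under 0.8 fold of control in both repeat measurements at one or both tested doses; inconclusive = under 0.8 fold in just a single repeat measurement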;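 also: Fgf4 transcript normalised to actin in duplex TaqMan qPCR; cells exposed to compound for 24 h before lysis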
esBAF Bmi1 qPCR: confirmation of esBAF inhibitors: Bmi1 de-repression in mouse ESCs; shares compounds with esBAF inh; mouse ESE14 ES cells, Bmi1 mRNA qPCR fold; stronger effect = higher value; fold change at 33 µM; 550 tested, under 10 active;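 active = Bmi1 expression fold change above 6 at either tested concentration, seen in replicate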;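 also: higher fold means more Bmi1 de-repression and stronger esBAF inhibition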
A549 cytotox: A549 cell cytotoxicity; shares compounds with esBAF inh; plate reader; cell viability change % (negative = cytotoxic), % at 25 µM, hits read low; 550 tested, under 10 active; call rule not given here
HepG2 tox SP: kills or reduces viability of HepG2 cells; shares compounds with esBAF inh; AID 743189; HepG2 cytotoxicity, plate reader; stronger effect = lower value; activity change, negative = inhibition, % at 25 µM; 550 compounds, 4% hits; in the data active = activity change below about -50%
HEK293 cytotox SP: kills or reduces viability of HEK293 cells | shares compounds with esBAF inh | HEK293 cytotoxicity, plate reader | activity change, negative = inhibition, % at 25 µM, hits read low | AID 743190 | 550 compounds, 3% hits; in the data active = activity change below about -38%, passing the limit was not always enough
ARFGAP1 confirm: confirmation of rat ARFGAP1 inhibitors; inhibition, % at 16.5 µM; 890 compounds, 30% hits; ARFGAP1-stimulated ARF1 GTP hydrolysis, GDP tracer FP; shares compounds with ARFGAP1 inh; AID 651608;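 active = average inhibition over triplicates above the hit cutoff set in the earlier primary screen, cut at about 25% in these data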;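 also: 0% = Arfgap1 plus ARF1-GTP with DMSO and 100% = wells lacking Arfgap1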
* marks the source's active call; other numbers are inactive results; ? = inconclusive; nt = no result given. Compounds with a hit are over-represented: about 2.6% of the library has one in this group of screens.

SMILES	ASAP1 inh	SMARCA2 activ	ARFGAP1 inh	esBAF inh	Ring1 derepress	esBAF Fgf4 qPCR	esBAF Bmi1 qPCR	A549 cytotox	HepG2 tox SP	HEK293 cytotox SP	others
COC(=O)c1ccc2[nH]c(C3(O)CCCCC3)c(C)c2c1	20	3	1	72*	1.1	1.1	0.97	1	-56*	6
Cc1ccc(NC(=O)Nc2ccc(F)cc2)cc1Cl	-5	1	0	68*	1.3	0.97	1.6	-2	-34	-3
C[C@H]1CN([C@@H](C)CO)C(=O)Cc2cc(NS(=O)(=O)c3cn(C)cn3)ccc2O[C@@H]1CN(C)Cc1ccc(C(=O)Nc2ccccc2N)cc1	nt	nt	nt	5	nt	nt	nt	nt	nt	nt
CCc1nnc(NC(=O)c2ccc3c(=O)n4c(nc3c2)CCC4)s1	12	2	22	59*	0.91	0.94	1.4	-6	-41	-16
Cc1noc(C)c1NC(=O)N(C)C[C@@H]1Oc2ccc(NC(=O)Nc3ccc(C(F)(F)F)cc3)cc2C(=O)N([C@@H](C)CO)C[C@H]1C	nt	nt	nt	-3	nt	nt	nt	nt	nt	nt
C/C(=C\C(=O)c1ccccc1)Nc1ccc2c(c1)OCO2	-6	2	4	nt	nt	nt	nt	nt	nt	nt
COc1ccc(-c2cc(C(=O)N3CCN(c4ccccc4O)CC3)c3ccccc3n2)cc1	7	4	14	64*	0.96	0.92	1.3	-11	-44	-27
COc1ccc(OCc2cc(C(=O)NC(C)Cc3cnccn3)no2)c(Cl)c1 (stereo not drawn)	1	1	1	61*	0.84	0.92	1.4	-7	-21	-2
C[C@@H]1CN([C@@H](C)CO)C(=O)c2cccc(NS(=O)(=O)c3ccc(F)cc3)c2O[C@@H]1CN(C)C(=O)Nc1ccccc1	nt	nt	nt	1	nt	nt	nt	nt	nt	nt
O=C(Cc1ccccc1)N/N=C/c1ccccc1OCc1ccc(Cl)cc1	12	1	7	101*	1.2	?	2.7	-17	10	-14
COc1ccc(Cl)c(-c2cc(C(=O)Nc3ccccc3)[nH]n2)c1	14	-1	25*	97*	1.2	?	1.4	-3	-2	-20	ARFGAP1 confirm=11
C[C@@H]1CN([C@@H](C)CO)C(=O)c2cc(NC(=O)Nc3ccccc3)ccc2O[C@@H]1CN(C)Cc1ccc(-c2ccccc2)cc1	nt	nt	nt	5	nt	nt	nt	nt	nt	nt
Cc1cc(Cl)c2oc(C(=O)NCCN3CCCCC3CO)c(C)c2c1 (stereo not drawn)	7	-1	2	14	nt	nt	nt	nt	nt	nt
Cc1ccc(NCSc2ccc(Cl)cc2)cc1	8	4	-13	72*	0.96	1.1	1.5	-16	42	-2
Cc1ccc(-c2cnc3c(c2)C(=O)N([C@@H](C)CO)C[C@@H](C)[C@H](CN(C)CC2CCCCC2)O3)cc1	nt	nt	nt	-13	nt	nt	nt	nt	nt	nt
Cc1ccc2c(COC(=O)C34CC5CC(CC(C5)C3)C4)cc(=O)oc2c1	4	-1	3	96*	1.3	0.88	1.5	0	-18	-5
CCCCCCNc1nc(NCc2ccco2)nc(OCC)n1	-5	-3	-10	-3	nt	nt	nt	nt	nt	nt
C=CCn1cccc(C(=O)Nc2ccc(Cl)cc2)c1=O	11	-2	8	63*	1.2	0.94	1.2	6	-20	-15
CC(C)C(=O)N1CCN(c2nc3ccc(Cl)cc3s2)CC1	4	3	-1	80*	1.2	0.96	1.7	-1	19	-19
Cc1ccc(NC(=O)c2ccc3c(=O)n4c(nc3c2)CCC4)cc1F	-10	4	-18	67*	1	?	1.1	-6	10	-5
CC(C)(C)C(=O)N1CCN(c2nc3ccccc3s2)CC1	3	1	-2	64*	1.2	0.87	1.1	3	11	-3
O=C(Nc1ccccc1)C1C2CCCCC21 (stereo not drawn)	4	0	7	21	nt	nt	nt	nt	nt	nt
O=C(Nc1nnc(-c2ccc(F)cc2)s1)Nc1ccccc1F	-2	-1	1	nt	nt	nt	nt	nt	nt	nt
CC(=O)N(/N=C1\Sc2ccccc2C1=O)c1ccccc1	3	5	3	81*	1.1	nt	1.2	-3	-1	-12
Cc1ccc(NC(=O)Cc2noc3ccccc23)cc1	-1	4	6	81*	1.1	1	0.99	2	-34	-12
SMILES	ASAP1 inh	SMARCA2 activ	ARFGAP1 inh	esBAF inh	Ring1 derepress	esBAF Fgf4 qPCR	esBAF Bmi1 qPCR	A549 cytotox	HepG2 tox SP	HEK293 cytotox SP	others
O=C(O)c1ccc(N/N=C/c2ccncc2)cc1	-1	2	-2	nt	nt	nt	nt	nt	nt	nt
O=C(N/N=C/c1ccc(Cl)cc1)Nc1ccccc1	-5	1	-5	59*	1.4	0.84	1.7	-7	-1	-12
CO[C@H]1CN(C)C(=O)c2cc(NC(=O)c3ccccc3F)ccc2OC[C@H](C)NC[C@@H]1C	nt	nt	nt	1	nt	nt	nt	nt	nt	nt
C[C@@H]1CN([C@H](C)CO)C(=O)CCCn2nncc2CO[C@@H]1CN(C)Cc1cccnc1	nt	nt	nt	-3	nt	nt	nt	nt	nt	nt
COc1ccc([N+](=O)[O-])cc1NC(=O)c1ccc(N2C(=O)CCC2=O)cc1	-1	5	12	-7	nt	nt	nt	nt	nt	nt
N#Cc1ccc(-c2cn3c(n2)SCC3)cc1	4	4	-3	61*	0.91	0.86	1.4	-6	-8	-11
COc1cc(/C=C/c2noc(-c3ccccc3O)n2)cc(OC)c1OC	-1	3	5	nt	nt	nt	nt	nt	nt	nt
NC(=O)c1ccc(CSc2nc3ccccc3s2)cc1	0	2	-3	54*	1.4	0.87	1.7	-8	6	-12
O=C([C@H]1[C@H](CO)[C@H]2Cn3c(ccc(-c4ccccc4F)c3=O)[C@@H]1N2C(=O)C1CCC1)N1CCCCC1	nt	nt	nt	3	nt	nt	nt	nt	nt	nt
CN(C(=O)c1ccc2c(Cl)c3c(nc2c1)CCC3)c1ccccc1	-23	3	-5	88*	1.4	0.98	1.8	3	-23	1
O=C(Nc1scc(-c2ccccc2)c1C(=O)O)c1ccco1	12	0	-8	27	nt	nt	nt	nt	nt	nt
